# Laboratory results from publication PMC5377441 (International Journal for Parasitology: Drugs and Drug …, 2017).
# Where two headings read alike, the source gives them in different places. Marks after values point to notes of the source that are not given here.
# Key:
# T. muris [1] = details: ref Keiser et al., 2013, cited from earlier work
# adult H. polygyrus [2] = assay: In vitro drug activity against adult H. polygyrus, phenotypic readout; assay type: cell-based, Heligmosomoides polygyrus; details: 200 μM, 72 h
# In short: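 Adult H. polygyrus were dissected from NMRI mice from ten days post-infection onward. Four worms per drug were incubated in 2 ml at 200 μM for 72 h, with DMSO-matched worms as controls. Motility, transparency and morphology were scored from 3 (normal) to 0 (highly impaired or dead). Runs were done in duplicate and repeated once.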
# H. polygyrus [3] = details: oral 100 mg/kg, ref Unpublished data, cited from earlier work
# T. muris [4] = assay: Drug uptake by T. muris in vivo; set-up: species or system Trichuris muris in C57BL/10 mice; details: for drug quantity in worms, maximum: in vivo
# T. muris [5] = assay: In vitro drug uptake and elimination by T. muris; assay type: in vitro ADME, Trichuris muris; details: 24 h
# adult T. muris = details: incubation at >600 μM, 72 h; ref Keiser et al., 2012; cited from earlier work
# [6] = assay type: in vivo, C57BL/10 mice
# [7] = assay type: in vivo, NMRI mice; details: for albendazole in small intestinal mucosa / albendazole in stomach content: intraperitoneal 100 mg/kg, 2 h
# trichuriasis = details: ref Keiser and Utzinger, 2008; cited from earlier work
# H. polygyrus [8] = assay: Uptake of albendazole and its metabolites by H. polygyrus in vivo; set-up: species or system Heligmosomoides polygyrus in NMRI mice; details: for albendazole in worms: oral 100 mg/kg, average
# In short: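 Female NMRI mice were infected by oral gavage with 80 H. polygyrus L3. Groups received 100 mg/kg albendazole, albendazole after 50 mg/kg ABT given 16 h earlier, or albendazole sulfoxide, orally or intraperitoneally. Four mice per time point were killed at 2, 5 or 8 h (intraperitoneal groups at 2 h only). Worms were recovered, and drug was quantified by HPLC-UV/vis and reported per ten worms.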
# H. polygyrus [9] = assay: In vitro drug uptake and elimination by H. polygyrus; assay type: in vitro ADME, Heligmosomoides polygyrus
# hookworm infections = details: single oral dosage; ref Keiser and Utzinger, 2008; cited from earlier work
# adult H. polygyrus [10] = details: 100 μM, 72 h; ref Unpublished data; cited from earlier work
smiles,measurement,setting,value
"CCCSc1ccc2nc(NC(=O)OC)[nH]c2c1 [Albendazole, albendazole]",Worm burden reduction,T. muris [1]; oral 300 mg/kg,42% [300 mg/kg] ^c
same,Drug effect (reduction of parasite viability),adult H. polygyrus [2],50% [200 μM]
same,Drug effect (reduction of parasite viability),adult H. polygyrus [2]; listed as albendazole,50%
same,Worm burden reduction,H. polygyrus [3]; 100 mg/kg,100% [100 mg/kg] ^a
same,Worm burden reduction,"H. polygyrus [3]; listed as albendazole, 100 mg/kg",100%
same,"drug quantity in worms, maximum",T. muris [4],up to 31 nmol per ten T. muris
same,albendazole sulfone in the culture medium,T. muris [5]; incubation 5 to 100 μM,not detected
same,ABZ in worms,T. muris [5]; incubation at 5 μM,94 ± 44 nmol/10 worms
same,ABZ in worms,T. muris [5]; incubation at 10 μM,176 ± 83 nmol/10 worms
same,ABZ in worms,T. muris [5]; incubation at 25 μM,263 ± 173 nmol/10 worms
same,ABZ in worms,T. muris [5]; incubation at 50 μM,551 ± 528 nmol/10 worms
same,ABZ in worms,T. muris [5]; incubation at 75 μM,598 ± 336 nmol/10 worms
same,ABZ in worms,T. muris [5]; incubation at 100 μM,641 ± 467 nmol/10 worms
same,Drug effect,adult T. muris,<50% ^b
same,albendazole in stomach content,"[6]; intraperitoneal 100 mg/kg, 2 h",139 µmol/g
same,albendazole in the mucosa of the large intestine,"[6]; intraperitoneal 100 mg/kg, 2 h",8 µmol/g
same,albendazole in small intestine content,"[6]; oral 100 mg/kg, 5 and 8 h",around 5 μmol/g
same,albendazole in large intestinal content,"[6]; oral 100 mg/kg, 2 h",208 µmol/g
same,albendazole in small intestine content,"[6]; oral 100 mg/kg, 2 h",394 µmol/g
same,albendazole in the mucosa of the small intestine,"[6]; oral 100 mg/kg, 2 h",5 µmol/g
same,albendazole in large intestinal content,"[6]; oral 100 mg/kg, 5 h",57 µmol/g
same,albendazole in large intestinal content,"[6]; oral 100 mg/kg, 8 h",16 µmol/g
same,albendazole in stomach content,"[6]; oral 100 mg/kg, average between 2 and 8 h",114 µmol/g
same,albendazole in small intestinal mucosa,[7],not found
same,albendazole in stomach content,[7],2217 µmol/g
same,albendazole in the mucosa,"[7]; oral 100 mg/kg, 8 h",13 µmol/g
same,albendazole in large intestine content,"[7]; oral 100 mg/kg, end of the decrease over time (2-8 h)",99 µmol/g
same,albendazole in large intestine content,"[7]; oral 100 mg/kg, start of the decrease over time (2-8 h)",462 µmol/g
same,cure rate,trichuriasis,below 36%
same,"albendazole quantity in worms, maximum","H. polygyrus [8]; in vivo, 100 mg/kg",up to 10 nmol per ten H. polygyrus
same,albendazole in worms,H. polygyrus [8],6.2 nmol/10 worms
same,albendazole sulfone in the culture medium,"H. polygyrus [9]; incubation 5 to 100 μM, 24 h",could not be quantified
same,ABZ in worms,"H. polygyrus [9]; incubation at 5 μM, 24 h",13 ± 6 nmol/10 worms
same,ABZ in worms,"H. polygyrus [9]; incubation at 10 μM, 24 h",16 ± 5 nmol/10 worms
same,ABZ in worms,"H. polygyrus [9]; incubation at 25 μM, 24 h",5 ± 8 nmol/10 worms
same,ABZ in worms,"H. polygyrus [9]; incubation at 50 μM, 24 h",28 ± 4 nmol/10 worms
same,"albendazole in worms, plateau","H. polygyrus [9]; incubation at 50 μM, longer than 8 h",29 nmol/10 worms
same,ABZ in worms,"H. polygyrus [9]; incubation at 75 μM, 24 h",55 ± 49 nmol/10 worms
same,ABZ in worms,"H. polygyrus [9]; incubation at 100 μM, 24 h",10 ± 21 nmol/10 worms
same,cure rate,hookworm infections,72%
"CCC[S+]([O-])c1ccc2[nH]c(NC(=O)OC)nc2c1 (stereo not drawn) [Albendazole sulfoxide, albendazole sulfoxide]",Drug effect (reduction of parasite viability),adult H. polygyrus [2],60% [200 μM]
same,Drug effect (reduction of parasite viability),adult H. polygyrus [2]; listed as albendazole sulfoxide,60%
same,albendazole in small intestinal mucosa,[7],no albendazole was detected
same,albendazole in stomach content,[7],no albendazole was detected
same,"albendazole sulfoxide in plasma, compared to the albendazole treatment","[7]; oral 100 mg/kg, 5 h",5.2 fold
same,albendazole sulfoxide in the mucosa of the small intestine,"[7]; oral 100 mg/kg, 5 h",137 µmol/g
same,albendazole sulfoxide in the mucosa of the small intestine,"[7]; oral 100 mg/kg, other time points (2 and 8 h)",below 27 μmol/g
same,albendazole in worms,H. polygyrus [8],No albendazole was detected
same,albendazole in the culture medium,"H. polygyrus [9]; incubation 5 to 100 μM, 24 h",Neither albendazole nor albendazole sulfone could be quantified
same,albendazole sulfone in the culture medium,"H. polygyrus [9]; incubation 5 to 100 μM, 24 h",Neither albendazole nor albendazole sulfone could be quantified
"COC(=O)Nc1nc2ccc(C(=O)c3ccccc3)cc2[nH]1 [Mebendazole, mebendazole]",Worm burden reduction,T. muris [1]; oral 150 mg/kg,68% [150 mg/kg] ^c
same,Drug effect,adult H. polygyrus [10],0% [100 μM] ^a
same,Worm burden reduction,H. polygyrus [3],59% [100 mg/kg] ^a
same,"drug quantity in worms, maximum",T. muris [4],≤ 21 nmol per ten T. muris
same,mebendazole in worms,"T. muris [4]; intraperitoneal 100 mg/kg, 2 h",5 nmol/10 worms
same,mebendazole in worms,"T. muris [4]; oral 100 mg/kg, unchanged over time, close to LLOQ",20 nmol/10 worms
same,MBZ in worms,T. muris [5]; incubation at 5 μM,482 ± 388 nmol/10 worms
same,MBZ in worms,T. muris [5]; incubation at 10 μM,626 ± 463 nmol/10 worms
same,MBZ in worms,T. muris [5]; incubation at 25 μM,672 ± 251 nmol/10 worms
same,MBZ in worms,T. muris [5]; incubation at 50 μM,826 ± 390 nmol/10 worms
same,MBZ in worms,T. muris [5]; incubation at 75 μM,910 ± 362 nmol/10 worms
same,MBZ in worms,T. muris [5]; incubation at 100 μM,861 ± 503 nmol/10 worms
same,Drug effect,adult T. muris,<50% ^b
same,concentration at 2 h,"[6]; C57BL/10, mouse, plasma, intraperitoneal, 100 mg/kg",3.6 µM
same,mebendazole in the mucosa of the large intestine,"[6]; intraperitoneal 100 mg/kg, 2 h",1 µmol/g
same,mebendazole in the mucosa of the small intestine,"[6]; intraperitoneal 100 mg/kg, 2 h",4 µmol/g
same,administered drug in the large intestine,"[6]; oral 100 mg/kg, 2 h",18 µmol/g
same,administered drug in the mucosa of the large intestine,"[6]; oral 100 mg/kg, 2 h",3 µmol/g
same,administered drug in the mucosa of the small intestine,"[6]; oral 100 mg/kg, 2 h",8 µmol/g
same,administered drug in the small intestine,"[6]; oral 100 mg/kg, 2 h",222 µmol/g
same,administered drug in the stomach,"[6]; oral 100 mg/kg, 2 h",215 µmol/g
same,administered drug in the large intestine,"[6]; oral 100 mg/kg, 5 h",100 µmol/g
same,administered drug in the mucosa of the large intestine,"[6]; oral 100 mg/kg, 5 h",5 µmol/g
same,administered drug in the mucosa of the small intestine,"[6]; oral 100 mg/kg, 5 h",6 µmol/g
same,administered drug in the large intestine,"[6]; oral 100 mg/kg, 8 h",40 µmol/g
same,administered drug in the mucosa of the large intestine,"[6]; oral 100 mg/kg, 8 h",2 µmol/g
same,administered drug in the mucosa of the small intestine,"[6]; oral 100 mg/kg, third value, time not given",4 µmol/g
same,cure rate,trichuriasis,below 36%
